{"source": "ChEMBL document CHEMBL4138271", "about": "“Crystal Structures and Human Leukemia Cell Apoptosis Inducible Activities of Parthenolide Analogues Isolated from Piptocoma rufescens” (J Nat Prod, 2018)", "key": {"MOLM-13 [1]": {"system": "MOLM-13", "assay": "Cytotoxicity against human MOLM13 cells after 72 hrs by MTS assay", "format": "functional, cell-based", "settings": "MOLM-13, 72 h"}, "EOL1 [2]": {"system": "EOL1", "assay": "Induction of apoptosis in human EOL-1 cells assessed as live cells at 2.5 uM after 24 hrs by Annexin-V FITC/7-AAD staining based flow cytometric method (reference value: 97.5%)", "format": "functional"}, "EOL1 [3]": {"system": "EOL1", "assay": "Induction of apoptosis in human EOL-1 cells assessed as late apoptotic cells at 2.5 uM after 24 hrs by Annexin-V FITC/7-AAD staining based flow cytometric method (reference value: 0.535%)", "format": "functional"}, "MOLM-13 [4]": {"system": "MOLM-13", "assay": "Induction of apoptosis in human MOLM13 cells assessed as necrotic cells at 1.3 uM after 24 hrs by Annexin-V FITC/7-AAD staining based flow cytometric method (reference value: 0%)", "format": "functional"}, "MOLM-13 [5]": {"system": "MOLM-13", "assay": "Induction of apoptosis in human MOLM13 cells assessed as live cells at 1.3 uM after 24 hrs by Annexin-V FITC/7-AAD staining based flow cytometric method (reference value: 86.8%)", "format": "functional"}, "MOLM-13 [6]": {"system": "MOLM-13", "assay": "Induction of apoptosis in human MOLM13 cells assessed as caspase-3 activation at 10 uM after 72 hrs by immunoblotting analysis", "format": "functional, cell-based", "outline": "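MOLM-13 cells treated 72 h with test compounds at 10 μM or PKC412 at 10 nM. Cells washed in ice-cold PBS, lysed at 10^8 cells/mL in NP-40 hypertonic buffer (pH 7.5) with protease/phosphatase inhibitors, then run on SDS-PAGE and PVDF. Blots probed 12 h with rabbit monoclonal cleaved caspase-3 (Asp175), β-actin as loading control. Representative of three independent experiments.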"}, "EOL1 [7]": {"system": "EOL1", "assay": "Induction of apoptosis in human EOL-1 cells assessed as necrotic cells at 1.3 uM after 24 hrs by Annexin-V FITC/7-AAD staining based flow cytometric method (reference value: 0.032%)", "format": "functional"}, "MOLM-13 [8]": {"system": "MOLM-13", "assay": "Synergistic antileukemic activity against human MOLM13 cells assessed as concentration required for <= 75% cell survival after 72 hrs in presence of midostaurin by CellTiter 96 AQueous One solution cell proliferation assay", "format": "functional"}, "EOL1 [9]": {"system": "EOL1", "assay": "Induction of apoptosis in human EOL-1 cells assessed as caspase-3 activation at 10 uM after 72 hrs by immunoblotting analysis", "format": "functional, cell-based", "outline": "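EOL-1 cells (RPMI 1640, 10% FBS, 37 °C, 5% CO2) exposed 72 h; compounds at 10 μM, PKC412 at 10 nM. Harvested, PBS-washed, lysed in hypertonic NP-40 buffer with protease/phosphatase inhibitors; SDS-PAGE, PVDF transfer, rabbit monoclonal cleaved caspase-3 (Asp175) antibody 12 h, secondary 1 h, chemiluminescent detection; β-actin loading control. Representative blots of three independent experiments.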"}, "[10]": {"target": "Transcription factor p65 (Homo sapiens) (UniProt Q04206)", "sequence (Q04206 whole entry)": "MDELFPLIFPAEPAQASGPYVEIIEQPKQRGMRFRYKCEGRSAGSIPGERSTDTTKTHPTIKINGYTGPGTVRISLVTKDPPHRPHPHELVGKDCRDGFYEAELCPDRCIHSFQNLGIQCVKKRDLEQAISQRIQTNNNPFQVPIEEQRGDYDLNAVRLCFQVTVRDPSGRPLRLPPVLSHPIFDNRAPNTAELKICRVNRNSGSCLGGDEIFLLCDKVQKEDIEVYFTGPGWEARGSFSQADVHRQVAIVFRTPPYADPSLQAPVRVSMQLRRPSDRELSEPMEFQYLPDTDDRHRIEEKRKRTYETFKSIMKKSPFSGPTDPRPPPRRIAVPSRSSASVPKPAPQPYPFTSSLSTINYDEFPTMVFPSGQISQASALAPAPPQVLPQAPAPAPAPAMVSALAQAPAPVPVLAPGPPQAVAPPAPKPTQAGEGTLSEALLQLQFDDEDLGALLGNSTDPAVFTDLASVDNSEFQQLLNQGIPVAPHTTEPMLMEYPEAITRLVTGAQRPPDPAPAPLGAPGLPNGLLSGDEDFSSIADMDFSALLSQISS", "assay": "Inhibition of NFkappaB p65 in human MOLM13 cells at 10 uM after 72 hrs by immunoblotting method", "format": "cell-based", "outline": "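MOLM-13 or EOL-1 cells treated 72 h at 10 μM. Cells washed in ice-cold PBS and lysed in hypertonic NP-40 buffer (10 mM HEPES pH 7.5, 0.5 M NaCl) with protease/phosphatase inhibitors. Protein measured by BCA; SDS-PAGE onto PVDF. Probed 12 h with rabbit monoclonal NF-κB-p65 antibody, goat β-actin as loading control, then chemiluminescence. Blots representative of three independent experiments.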"}, "MOLM-13 [11]": {"system": "MOLM-13", "assay": "Induction of apoptosis in human MOLM13 cells assessed as early apoptotic cells at 1.3 uM after 24 hrs by Annexin-V FITC/7-AAD staining based flow cytometric method (reference value: 11.8%)", "format": "functional"}, "MOLM-13 [12]": {"system": "MOLM-13", "assay": "Induction of apoptosis in human MOLM13 cells assessed as early apoptotic cells at 2.5 uM after 24 hrs by Annexin-V FITC/7-AAD staining based flow cytometric method (reference value: 11.8%)", "format": "functional"}, "MOLM-13 [13]": {"system": "MOLM-13", "assay": "Induction of apoptosis in human MOLM13 cells assessed as early apoptotic cells at 5 uM after 24 hrs by Annexin-V FITC/7-AAD staining based flow cytometric method (reference value: 11.8%)", "format": "functional"}, "EOL1 [14]": {"system": "EOL1", "assay": "Synergistic antileukemic activity against human EOL-1 cells assessed as concentration required for <= 75% cell survival after 72 hrs in presence of midostaurin by CellTiter 96 AQueous One solution cell proliferation assay", "format": "functional"}, "EOL1 [15]": {"system": "EOL1", "assay": "Induction of apoptosis in human EOL-1 cells assessed as live cells at 1.3 uM after 24 hrs by Annexin-V FITC/7-AAD staining based flow cytometric method (reference value: 97.5%)", "format": "functional"}, "MOLM-13 [16]": {"system": "MOLM-13", "assay": "Induction of apoptosis in human MOLM13 cells assessed as live cells at 2.5 uM after 24 hrs by Annexin-V FITC/7-AAD staining based flow cytometric method (reference value: 86.8%)", "format": "functional"}, "MOLM-13 [17]": {"system": "MOLM-13", "assay": "Induction of apoptosis in human MOLM13 cells assessed as necrotic cells at 5 uM after 24 hrs by Annexin-V FITC/7-AAD staining based flow cytometric method (reference value: 0%)", "format": "functional"}, "EOL1 [18]": {"system": "EOL1", "assay": "Induction of apoptosis in human EOL-1 cells assessed as late apoptotic cells at 1.3 uM after 24 hrs by Annexin-V FITC/7-AAD staining based flow cytometric method (reference value: 0.535%)", "format": "functional"}, "EOL1 [19]": {"system": "EOL1", "assay": "Cytotoxicity against human EOL-1 cells after 72 hrs by MTS assay", "format": "functional, cell-based", "settings": "EOL1, 72 h"}, "EOL1 [20]": {"system": "EOL1", "assay": "Induction of apoptosis in human EOL-1 cells assessed as early apoptotic cells at 5 uM after 24 hrs by Annexin-V FITC/7-AAD staining based flow cytometric method (reference value: 1.94%)", "format": "functional"}, "EOL1 [21]": {"system": "EOL1", "assay": "Induction of apoptosis in human EOL-1 cells assessed as early apoptotic cells at 1.3 uM after 24 hrs by Annexin-V FITC/7-AAD staining based flow cytometric method (reference value: 1.94%)", "format": "functional"}, "EOL1 [22]": {"system": "EOL1", "assay": "Induction of apoptosis in human EOL-1 cells assessed as necrotic cells at 2.5 uM after 24 hrs by Annexin-V FITC/7-AAD staining based flow cytometric method (reference value: 0.032%)", "format": "functional"}, "MOLM-13 [23]": {"system": "MOLM-13", "assay": "Induction of apoptosis in human MOLM13 cells assessed as late apoptotic cells at 1.3 uM after 24 hrs by Annexin-V FITC/7-AAD staining based flow cytometric method (reference value: 1.43%)", "format": "functional"}, "MOLM-13 [24]": {"system": "MOLM-13", "assay": "Induction of apoptosis in human MOLM13 cells assessed as late apoptotic cells at 5 uM after 24 hrs by Annexin-V FITC/7-AAD staining based flow cytometric method (reference value: 1.43%)", "format": "functional"}, "MOLM-13 [25]": {"system": "MOLM-13", "assay": "Induction of apoptosis in human MOLM13 cells assessed as live cells at 5 uM after 24 hrs by Annexin-V FITC/7-AAD staining based flow cytometric method (reference value: 86.8%)", "format": "functional"}, "MOLM-13 [26]": {"system": "MOLM-13", "assay": "Induction of apoptosis in human MOLM13 cells assessed as late apoptotic cells at 2.5 uM after 24 hrs by Annexin-V FITC/7-AAD staining based flow cytometric method (reference value: 1.43%)", "format": "functional"}, "EOL1 [27]": {"system": "EOL1", "assay": "Induction of apoptosis in human EOL-1 cells assessed as necrotic cells at 5 uM after 24 hrs by Annexin-V FITC/7-AAD staining based flow cytometric method (reference value: 0.032%)", "format": "functional"}, "MOLM-13 [28]": {"system": "MOLM-13", "assay": "Induction of apoptosis in human MOLM13 cells assessed as necrotic cells at 2.5 uM after 24 hrs by Annexin-V FITC/7-AAD staining based flow cytometric method (reference value: 0%)", "format": "functional"}, "HT-29": {"system": "HT-29", "assay": "Cytotoxicity against human HT-29 cells after 72 hrs by MTS assay", "format": "functional, cell-based", "settings": "HT-29, 72 h"}, "EOL1 [29]": {"system": "EOL1", "assay": "Induction of apoptosis in human EOL-1 cells assessed as live cells at 5 uM after 24 hrs by Annexin-V FITC/7-AAD staining based flow cytometric method (reference value: 97.5%)", "format": "functional"}, "EOL1 [30]": {"system": "EOL1", "assay": "Induction of apoptosis in human EOL-1 cells assessed as early apoptotic cells at 2.5 uM after 24 hrs by Annexin-V FITC/7-AAD staining based flow cytometric method (reference value: 1.94%)", "format": "functional"}, "EOL1 [31]": {"system": "EOL1", "assay": "Induction of apoptosis in human EOL-1 cells assessed as late apoptotic cells at 5 uM after 24 hrs by Annexin-V FITC/7-AAD staining based flow cytometric method (reference value: 0.535%)", "format": "functional"}}, "note": "Activity calls are given as the source filed them. The calls are words filed in the database; no cut-off is given here."}
{"smiles": "C=C1C(=O)O[C@@H]2C[C@@H](C)/C=C\\C(=O)[C@](C)(OC(C)=O)C[C@H](OC(=O)/C(C)=C\\C)[C@@H]12", "values": [{"measurement": "IC50", "setting": "MOLM-13 [1]", "result": 4.3, "unit": "µM"}, {"measurement": "Activity", "setting": "EOL1 [2]", "result": 63.8, "unit": "%"}, {"measurement": "Activity", "setting": "EOL1 [3]", "result": 32.1, "unit": "%"}, {"measurement": "Activity", "setting": "MOLM-13 [4]", "result": 0.147, "unit": "%"}, {"measurement": "Activity", "setting": "MOLM-13 [5]", "result": 90.8, "unit": "%"}, {"measurement": "Activity", "setting": "MOLM-13 [6]", "result": "Active"}, {"measurement": "Activity", "setting": "EOL1 [7]", "result": 0.053, "unit": "%"}, {"measurement": "Activity", "setting": "MOLM-13 [8]", "result": 1.9, "unit": "µM"}, {"measurement": "Activity", "setting": "EOL1 [9]", "result": "Active"}, {"measurement": "inhibition", "setting": "[10]", "result": "Active"}, {"measurement": "Activity", "setting": "MOLM-13 [11]", "result": 7.82, "unit": "%"}, {"measurement": "Activity", "setting": "MOLM-13 [12]", "result": 10.5, "unit": "%"}, {"measurement": "Activity", "setting": "MOLM-13 [13]", "result": 0.349, "unit": "%"}, {"measurement": "Activity", "setting": "EOL1 [14]", "result": 2.5, "unit": "µM"}, {"measurement": "Activity", "setting": "EOL1 [15]", "result": 96.7, "unit": "%"}, {"measurement": "Activity", "setting": "MOLM-13 [16]", "result": 86.5, "unit": "%"}, {"measurement": "Activity", "setting": "MOLM-13 [17]", "result": 25.5, "unit": "%"}, {"measurement": "Activity", "setting": "EOL1 [18]", "result": 1.36, "unit": "%"}, {"measurement": "IC50", "setting": "EOL1 [19]", "result": 4.3, "unit": "µM"}, {"measurement": "Activity", "setting": "EOL1 [20]", "result": 0.031, "unit": "%"}, {"measurement": "Activity", "setting": "EOL1 [21]", "result": 1.87, "unit": "%"}, {"measurement": "Activity", "setting": "EOL1 [22]", "result": 2.72, "unit": "%"}, {"measurement": "Activity", "setting": "MOLM-13 [23]", "result": 1.28, "unit": "%"}, {"measurement": "Activity", "setting": "MOLM-13 [24]", "result": 73.6, "unit": "%"}, {"measurement": "Activity", "setting": "MOLM-13 [25]", "result": 0.583, "unit": "%"}, {"measurement": "Activity", "setting": "MOLM-13 [26]", "result": 2.77, "unit": "%"}, {"measurement": "Activity", "setting": "EOL1 [27]", "result": 4.73, "unit": "%"}, {"measurement": "Activity", "setting": "MOLM-13 [28]", "result": 0.276, "unit": "%"}, {"measurement": "IC50", "setting": "HT-29", "result": 1.2, "unit": "µM"}, {"measurement": "Activity", "setting": "EOL1 [29]", "result": 2.79, "unit": "%"}, {"measurement": "Activity", "setting": "EOL1 [30]", "result": 1.33, "unit": "%"}, {"measurement": "Activity", "setting": "EOL1 [31]", "result": 92.9, "unit": "%"}]}
